For this test, the target named is T1, Polyphenol oxidase 2 (Agaricus bisporus, UniProt O42713).
T1 sequence (O42713 whole entry): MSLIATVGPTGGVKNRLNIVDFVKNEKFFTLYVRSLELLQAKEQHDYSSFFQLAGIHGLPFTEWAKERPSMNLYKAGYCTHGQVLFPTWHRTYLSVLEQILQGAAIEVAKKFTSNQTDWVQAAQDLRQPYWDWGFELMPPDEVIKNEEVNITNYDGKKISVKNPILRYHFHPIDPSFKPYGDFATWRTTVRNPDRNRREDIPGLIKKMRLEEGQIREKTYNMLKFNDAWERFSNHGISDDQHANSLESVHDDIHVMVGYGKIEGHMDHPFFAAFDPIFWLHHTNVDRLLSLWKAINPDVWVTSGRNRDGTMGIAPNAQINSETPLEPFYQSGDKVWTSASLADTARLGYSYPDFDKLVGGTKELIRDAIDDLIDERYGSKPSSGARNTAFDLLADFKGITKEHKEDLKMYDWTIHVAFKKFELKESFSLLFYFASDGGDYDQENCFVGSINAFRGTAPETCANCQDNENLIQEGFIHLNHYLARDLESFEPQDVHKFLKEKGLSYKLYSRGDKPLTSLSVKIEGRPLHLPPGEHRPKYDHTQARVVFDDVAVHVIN
As to the kind of experiment: Non-competitive inhibition of mushroom tyrosinase using L-tyrosine as substrate by Lineweaver-Burk plots analysis. In a few lines:
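Absorbance at 475 nm read at 30 °C in PBS with 5% DMSO. Global nonlinear Michaelis–Menten fitting over four inhibition models gave Vmax, Km, Kic and Kiu, with the model chosen by minimal χ2.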

Molecule `NC(=S)c1ccccc1` showed an inhibitory constant (Ki) of 0.7 µM.

In turn, `NC(=S)c1cccnc1` [thionicotinamide] came in with a Ki of 4.3 µM.

On to `CCCc1cc(C(N)=S)ccn1` [Ektebin], for which the affinity, expressed as Ki, was 2.4 µM.

Consider `NC(=S)c1ccncc1`, for which the Ki amounted to 22.3 µM.

`CCc1cc(C(N)=S)ccn1` [CHEBI:4885]: the Ki amounted to 1.9 µM.

Molecule `NC(=S)c1ccccn1` came in with a Ki of 2.7 µM.

For the origin of these results see BindingDB's records for doi:10.1016/j.ejmech.2015.10.033 (Kyungpook National University, 2015).
